ChEMBL document CHEMBL4699498 (J Med Chem, 2020)
pIC50: −log10 of the molar value. The source made the active and inactive calls.

Columns and labels:
[1] = system: MDA-MB-436; assay: Antiproliferative activity against human MDA-MB-436 cells assessed as cell growth inhibition incubated for 7 days by CCK-8 assay; assay type: functional, cell-based; settings: MDA-MB-436, 168 h
In short: (§1)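 Cells were sub-cultured at least twice and seeded for 24 h before dosing. Compounds came from 10 mM DMSO stocks, given as 10 points of 3-fold serial dilution starting at 10-20 μM. Incubation was about 7 days (Capan-1 13 days) at 37 °C, 5% CO2. Read-out was CCK-8 absorbance at 450 nm, as % growth versus DMSO wells (duplicate wells). IC50 was fitted by nonlinear regression; three independent experiments.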

[2] = system: MDA-MB-436; assay: Induction of DNA damage in human MDA-MB-436 cells assessed as increase in gammaH2AX foci formation incubated for 24 hrs by Western blot analysis; assay type: functional, cell-based; settings: dose microM 0.1-10, time 24.0 hrs
In short: (§2)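 MDA-MB-436 (BRCA1-/-) or Capan-1 (BRCA2-/-) cells were treated 24 h at the indicated concentrations. Lysis was in RIPA buffer with protease inhibitors, and 20-30 μg protein was run on SDS-PAGE. Blots were probed for γH2AX, with β-tubulin as the loading control, and detected by ECL.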

[3] = system: CWR22R; assay: Antiproliferation activity against human 22Rv1 assessed as cell growth inhibition incubated for 7 days by CCK-8 assay; assay type: functional, cell-based; settings: time 7.0 day; in short: as §1
[4] = system: SW-620; assay: Antiproliferation activity against human SW620 assessed as cell growth inhibition incubated for 7 days by CCK-8 assay; assay type: functional, cell-based; settings: time 7.0 day; in short: as §1
[5] = Acute toxicity in Balb/c mouse xenografted with SW-620 cells assessed as mean weight loss at 10 mg/kg, po qd administered for 5 days in presence of TMZ measured on day 9 relative to control; assay type: organism-based; settings: in vivo, 216 h
In short: (§3)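 Male BALB/c nude mice carried SW620 xenografts (6×10^6 cells s.c.), randomized at ~150 mm³ (6 per group). TMZ 50 mg/kg was given orally once daily on days 0-4, 45 min after the partner drug. Partners were 5 or 10 mg/kg intraperitoneally or 10 mg/kg by oral gavage, daily for 5 days. Vehicle was 5% DMSO/20% PEG400/10% Cremophor EL/65% saline. Tumor volume and body weight were recorded 2-3 times weekly.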

[6] = system: LNCaP; assay: Antiproliferation activity against human LNCAP assessed as cell growth inhibition incubated for 7 days by CCK-8 assay; assay type: functional, cell-based; settings: time 7.0 day; in short: as §1
[7] = Acute toxicity in Balb/c mouse xenografted with SW-620 cells assessed as lethality at 10 mg/kg, po qd administered for 5 days in presence of TMZ; assay type: organism-based; settings: in vivo, 120 h, time 5 day
In short: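 In male BALB/c nude mice (5–6 weeks), s.c. SW620 xenografts (6×10^6 cells, right armpit) were grown to about 150 mm³, then randomised, 6 per group. The agent was given once daily for 5 days, orally or i.p., in 5% DMSO/20% PEG400/10% Cremophor EL/65% saline. TMZ 50 mg/kg was given orally once daily for 5 days from day 0, 45 min after the agent. Body weight was measured 2–3 times weekly.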

[8] = system: SW-620; assay: Potentiation of TMZ induced antitumor activity against SW-620 cells xenografted in Balb/c mouse assessed as tumor growth suppression at 10 mg/kg, po qd administered for 5 days; assay type: functional, organism-based; settings: time 5.0 day; in short: as §3
[9] = system: CAPAN-1; assay: Induction of DNA damage in human Capan1 cells assessed as increase in gammaH2AX foci formation incubated for 24 hrs by Western blot analysis; assay type: functional, cell-based; settings: dose microM 0.1-10, time 24.0 hrs; in short: as §2
[10] = system: CAPAN-1; assay: Antitumor activity against CAPAN-1 cells xenografted in Balb/c mouse assessed as tumor growth inhibition at 100 mg/kg, po qd administered for 21 days; assay type: functional, organism-based; settings: time 21.0 day
In short: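 Male BALB/c nude mice (5-6 weeks old) carried subcutaneous Capan-1 xenografts (5×10^6 cells, right armpit). At ~150 mm³ they were randomized (6 per group). Dosing was 100 mg/kg by oral gavage daily for 21 days, or 25 mg/kg intraperitoneally 5 times a week for 3 weeks. Vehicle was 5% DMSO/20% PEG400/10% Cremophor EL/65% saline. Tumor volume was (length/2)×width², measured 2-3 times weekly.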

[11] = Acute toxicity in Balb/c mouse xenografted with Capan1 cells assessed as lethality at 100 mg/kg, po qd administered for 5 days in presence of cisplatin; assay type: organism-based; settings: in vivo, 120 h, time 5 day
In short: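 Male BALB/c nude mice (5–6 weeks) carried s.c. Capan-1 xenografts (5×10^6 cells, right armpit) and were randomised at about 150 mm³, 6 per group. The agent was given once daily on days 0–4, by oral gavage or i.p., in DMSO/PEG400/Cremophor EL/saline vehicle. Cisplatin 6 mg/kg in saline was given i.p. on day 2, 45 min after the agent. Body weight was recorded 2–3 times weekly.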

[12] = system: PC-3; assay: Antiproliferation activity against human PC-3 assessed as cell growth inhibition incubated for 7 days by CCK-8 assay; assay type: functional, cell-based; settings: time 7.0 day; in short: as §1
[13] = system: HCC1937; assay: Antiproliferation activity against human HCC1937 assessed as cell growth inhibition incubated for 7 days by CCK-8 assay; assay type: functional, cell-based; settings: time 7.0 day; in short: as §1
[14] = system: MDA-MB-468; assay: Antiproliferation activity against human MDA-MB-468 assessed as cell growth inhibition incubated for 7 days by CCK-8 assay; assay type: functional, cell-based; settings: time 7.0 day; in short: as §1
[15] = system: CAPAN-1; assay: Antiproliferative activity against human CAPAN-1 cells assessed as cell growth inhibition incubated for 13 days by CCK-8 assay; assay type: functional, cell-based; settings: CAPAN-1, 312 h; in short: as §1
[16] = system: MDA-MB-231; assay: Antiproliferation activity against human MDA-MB-231 assessed as cell growth inhibition incubated for 7 days by CCK-8 assay; assay type: functional, cell-based; settings: time 7.0 day; in short: as §1

O=C(c1cc(Cc2n[nH]c(=O)c3ccccc23)ccc1F)N1CCN(C(=O)C2CC2)CC1 [OLAPARIB]
Non-Toxic: Activity [7] | Activity [11]
7.74: pIC50 [1]
15%: Activity [5]
7.57: pIC50 [15]
active: Activity [2] | Activity [3] | Activity [4] | Activity [6] | Activity [8] | Activity [9] | Activity [10] | Activity [12] | Activity [13] | Activity [14] | Activity [16]
